Each structure is given as a SMILES string. Active and inactive are the calls of the source. No cut-off for these calls is given here. Some results are limits rather than exact numbers.

Assay [1] addresses T1, G protein-coupled receptor 88 (Homo sapiens, UniProt Q9GZN0). In words: Agonist activity at PPLS-HA-tagged-GPR88 (unknown origin) expressed in CHO cells assessed as inhibition of forskolin-stimulated cAMP production measured after 30 mins by TR-FRET assay. Format: functional, cell-based. On the technique in general: cAMP levels reflect the balance of adenylyl cyclase and phosphodiesterase activity.

The target of assay [2] is T1, G protein-coupled receptor 88. In words: Agonist activity at PPLS-HA-tagged-GPR88 (unknown origin) expressed in CHO cells assessed as inhibition of forskolin-stimulated cAMP production at 1 uM measured after 30 mins by TR-FRET assay. Type of assay: functional, cell-based. Summed up: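 Stable PPLS-HA-GPR88 CHO cells lifted with versene, 4,000 cells/well in HBSS with 5 mM HEPES, 0.1% BSA and 0.5 mM IBMX (pH 7.4). Single 1 μM test compound plus forskolin (300 nM at 4× final), 30 min at RT. Eu-cAMP tracer and ULight-anti-cAMP added, TR-FRET read (ex 337 nm) after 1 h at RT. Activity expressed as percentage of reference-agonist TR-FRET signal.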

T1 sequence (Q9GZN0 whole entry): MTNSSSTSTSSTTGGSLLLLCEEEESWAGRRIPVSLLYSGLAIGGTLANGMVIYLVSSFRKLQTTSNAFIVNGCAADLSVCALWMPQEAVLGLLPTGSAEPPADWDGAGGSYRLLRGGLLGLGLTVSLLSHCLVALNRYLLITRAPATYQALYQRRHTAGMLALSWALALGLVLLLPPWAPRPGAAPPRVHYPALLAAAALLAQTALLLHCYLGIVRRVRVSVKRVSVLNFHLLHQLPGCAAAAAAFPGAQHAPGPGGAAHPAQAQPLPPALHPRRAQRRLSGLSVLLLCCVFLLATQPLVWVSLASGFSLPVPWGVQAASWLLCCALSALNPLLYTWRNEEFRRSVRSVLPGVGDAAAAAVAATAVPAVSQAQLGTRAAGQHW

Consider `CCCC(C)COc1ccc([C@H](CO)NC(=O)CCc2ccccc2)cc1` (stereo not given in full), for which the half-maximal effective concentration (EC50) (in general, the concentration that produces a half-maximal response) in assay [1] was determined as 0.345 µM. The same measure, in the same setting: next, `CCCC(C)COc1ccc([C@@H](NC(=O)Cc2ccccc2F)C(=O)OC)cc1` (stereo not given in full): 7.87 µM; `CCCC(C)COc1ccc([C@H](CO)NC(=O)[C@@H](CC)c2ccccc2)cc1` (stereo not given in full): 0.145 µM. The same measure, in the same setting: next, `CCCC(C)COc1ccc([C@@H](NC(=O)[C@@H](C)c2ccccc2)C(=O)O)cc1` (stereo not given in full): over 10 µM.

Turning to `CCCC(C)COc1ccc([C@@H](NC(=O)[C@@H](C)c2ccccc2)C(=O)OC)cc1` (stereo not given in full), the agonist activity call in assay [2] is “Active”. The EC50 in assay [1] is 0.538 µM.

`CCCC(C)COc1ccc([C@@H](NC(=O)Cc2ccc(OC)cc2)C(=O)OC)cc1` (stereo not given in full): the EC50 in assay [1] is 9.57 µM. Still for that read-out and setting: to `CCCC(C)COc1ccc([C@@H](NC(=O)C(C)C2CCCCC2)C(=O)OC)cc1` (mixture of isomers) belongs over 10 µM. Same read-out and setting: to `CCCC(C)COc1ccc([C@@H](NC(=O)Cc2cccc(F)c2)C(=O)OC)cc1` (stereo not given in full) belongs 3.91 µM. The same measure, in the same setting: next, `CCCC(C)COc1ccc([C@H](CN=[N+]=[N-])NC(=O)[C@@H](C)c2ccccc2)cc1` (stereo not given in full): 0.134 µM; `CCCC(C)COc1ccc([C@H](CO)NC(=O)CCCc2ccccc2)cc1` (stereo not given in full): 1.44 µM. Regarding `CCCC(C)COc1ccc([C@@H](NC(=O)[C@@H](CC)c2ccccc2)C(=O)OC)cc1` (stereo not given in full), the agonist activity call in assay [2] was “Active”. Besides, the EC50 in assay [1] was 0.583 µM. For the compound `CCCC(C)COc1ccc([C@@H](NC(=O)[C@H](C)c2ccccc2)C(=O)OC)cc1` (stereo not given in full), the agonist activity call in assay [2] is “Active”. Take `CCCC(C)COc1ccc([C@H](CO)NC(=O)Cc2ccccc2)cc1` (stereo not given in full): in assay [1], the EC50 came to 0.487 µM. On the same count and under the same terms, next, `CCCC(C)COc1ccc([C@@H](NC(=O)Cc2ccc(F)cc2)C(=O)OC)cc1` (stereo not given in full): 5.86 µM; `CCCC(C)COc1ccc([C@@H](NC(=O)Cc2ccc(C)cc2)C(=O)OC)cc1` (stereo not given in full): 3.7 µM. In the case of `CCCC(C)COc1ccc([C@@H](NC(=O)Cc2ccc(C#N)cc2)C(=O)OC)cc1` (stereo not given in full), the EC50 in assay [1] was over 10 µM. Regarding `CCCC(C)COc1ccc([C@@H](NC(=O)Cc2ccccc2)C(=O)OC)cc1` (stereo not given in full), the agonist activity call in assay [2] is “Active”. Besides, in assay [1], the EC50 worked out at 2.63 µM.

These data come from ChEMBL document CHEMBL3875197, “Design, synthesis and pharmacological evaluation of 4-hydroxyphenylglycine and 4-hydroxyphenylglycinol derivatives as GPR88 agonists” (Bioorg Med Chem, 2017).
